According to ChEMBL document CHEMBL1134461, “Hexahydrochromeno[4,3-b]pyrrole derivatives as acetylcholinesterase inhibitors” (J Med Chem, 2001):

Columns and labels:
Acetylcholinesterase [1] = target: T1, Acetylcholinesterase (Homo sapiens, UniProt P22303); experiment: Inhibitory activity against acetylcholinesterase in human erythrocytes; assay type: cell-based
Summary of the method: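 Ellman colorimetric assay with human erythrocyte enzyme (AChE or BChE), 0.035 unit/mL, in 0.1 M phosphate buffer pH 8.0 with 340 μM DTNB. Inhibitor preincubated with enzyme 20 min, then 550 μM acetylthiocholine iodide added. […] IC50 read graphically from log concentration–inhibition curves; pIC50 is the mean of two independent measurements.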

Acetylcholinesterase [2] = target: T1, Acetylcholinesterase
Acetylcholinesterase [3] = target: T1, Acetylcholinesterase; remark: listed apart in the source

T1 sequence (P22303 whole entry): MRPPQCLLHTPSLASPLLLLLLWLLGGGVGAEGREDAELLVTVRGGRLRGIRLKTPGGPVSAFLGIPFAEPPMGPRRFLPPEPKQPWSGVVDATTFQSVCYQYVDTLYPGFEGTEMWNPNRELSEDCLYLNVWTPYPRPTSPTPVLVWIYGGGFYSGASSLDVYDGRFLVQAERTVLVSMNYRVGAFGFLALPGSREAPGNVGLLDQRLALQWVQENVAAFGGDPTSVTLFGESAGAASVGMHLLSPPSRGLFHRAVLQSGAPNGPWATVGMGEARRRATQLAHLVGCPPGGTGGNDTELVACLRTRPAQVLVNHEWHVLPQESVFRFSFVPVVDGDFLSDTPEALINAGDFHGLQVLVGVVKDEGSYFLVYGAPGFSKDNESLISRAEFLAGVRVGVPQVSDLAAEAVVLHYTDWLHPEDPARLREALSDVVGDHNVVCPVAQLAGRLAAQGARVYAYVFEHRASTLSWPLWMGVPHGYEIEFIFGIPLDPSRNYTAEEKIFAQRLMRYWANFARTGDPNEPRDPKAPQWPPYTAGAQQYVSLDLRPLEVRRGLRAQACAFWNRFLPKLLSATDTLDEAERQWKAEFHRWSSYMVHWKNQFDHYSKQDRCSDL

| Structure (SMILES) | IC50 (Acetylcholinesterase [1]) [nM] | Kc (Acetylcholinesterase [2]) [nM] | k3 (Acetylcholinesterase [3]) [min⁻¹] |
| --- | --- | --- | --- |
| CNC(=O)Oc1cccc2c1OC[C@@H]1CCN(C)[C@H]21 (stereo in doubt; (+)-4) | 74.1 |  |  |
| CNC(=O)Oc1ccc2c(c1)OC[C@@H]1CC[N+](C)(C)[C@H]21 | 1820 |  |  |
| O=C(CCCCCCC(=O)NCCCCCCN1CC[C@H]2COc3ccccc3[C@H]21)NCCCCCCN1CC[C@H]2COc3ccccc3[C@H]21 | 9770 |  |  |
| CNC(=O)Oc1ccc2c(c1)[C@]1(C)CCN(C)[C@@H]1N2C |  | 250 |  |
| CNC(=O)Oc1ccc2c(c1)OC[C@@H]1CCN(C)[C@H]21 | 1950 |  |  |
| CNC(=O)Oc1cccc2c1OC[C@@H]1CCN(C)[C@H]21 (stereo in doubt; 4) [listing 1 of 2 here] | 29.5 |  |  |
| CNC(=O)Oc1cccc2c1OC[C@@H]1CCN(C)[C@H]21 (stereo in doubt; (-)-4) | 22.9 |  |  |
| CNC(=O)Oc1ccc2c(c1)[C@@H]1[C@@H](CCN1C)CO2 | 16200 |  |  |
| CNC(=O)Oc1cccc2c1OC[C@@H]1CCN(C)[C@H]21 (stereo in doubt; 4) [listing 2 of 2 here] |  | 730 | 26.5 |
| CN1CC[C@H]2COc3c(O)cccc3[C@H]21 | 39800 |  |  |
